Laboratory results: the M2OR odorant receptor database
Numbering of substitutions follows the chain as printed.

What was measured:
Conditions in all cases: stereoisomer not certain
[1] = molecular target: T1, OR2W1 (Homo sapiens) (UniProt Q9Y3N9)
T1 sequence (whole entry): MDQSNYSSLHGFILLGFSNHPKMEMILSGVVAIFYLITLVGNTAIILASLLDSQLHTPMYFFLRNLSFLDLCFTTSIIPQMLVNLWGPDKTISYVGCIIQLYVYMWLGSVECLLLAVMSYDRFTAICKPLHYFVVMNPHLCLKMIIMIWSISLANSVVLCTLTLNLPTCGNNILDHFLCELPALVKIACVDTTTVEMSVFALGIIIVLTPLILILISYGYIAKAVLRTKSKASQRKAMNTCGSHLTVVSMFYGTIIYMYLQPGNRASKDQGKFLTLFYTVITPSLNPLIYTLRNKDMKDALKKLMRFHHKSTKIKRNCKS
Summary of the method: (§1)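 Each entry records the cell line, G-protein, co-transfected protein and tags used. Methods varied with the source, often transient luciferase assays in mammalian cell lines. A receptor–molecule pair is called responsive (active) if the original authors judged its signal statistically different from baseline and non-responsive (inactive) otherwise.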

[2] = system: T2, OR2T6 C23G
T2 sequence (whole entry): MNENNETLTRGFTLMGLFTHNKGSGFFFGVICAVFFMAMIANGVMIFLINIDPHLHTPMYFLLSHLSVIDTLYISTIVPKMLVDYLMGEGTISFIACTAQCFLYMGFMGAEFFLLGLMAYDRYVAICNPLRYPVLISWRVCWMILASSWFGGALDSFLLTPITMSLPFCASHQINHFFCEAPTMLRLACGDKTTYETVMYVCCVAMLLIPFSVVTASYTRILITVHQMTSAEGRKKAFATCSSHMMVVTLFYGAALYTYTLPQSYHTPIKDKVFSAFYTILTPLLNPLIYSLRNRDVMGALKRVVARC
Summary of the method: as §1

[3] = system: T3, OR2T7
T3 sequence (whole entry): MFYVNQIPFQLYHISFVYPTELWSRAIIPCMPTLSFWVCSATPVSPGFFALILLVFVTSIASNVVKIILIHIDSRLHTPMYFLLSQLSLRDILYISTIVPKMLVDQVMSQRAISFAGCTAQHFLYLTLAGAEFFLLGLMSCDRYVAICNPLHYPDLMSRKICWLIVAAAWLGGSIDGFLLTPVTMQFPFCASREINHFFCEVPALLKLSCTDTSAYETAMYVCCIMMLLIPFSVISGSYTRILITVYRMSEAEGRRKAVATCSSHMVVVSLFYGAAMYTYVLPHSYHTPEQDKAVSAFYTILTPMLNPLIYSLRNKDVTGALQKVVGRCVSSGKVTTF
Summary of the method: as §1

[4] = molecular target: T4, OR2T8 (Homo sapiens) (UniProt A6NH00)
T4 sequence (whole entry): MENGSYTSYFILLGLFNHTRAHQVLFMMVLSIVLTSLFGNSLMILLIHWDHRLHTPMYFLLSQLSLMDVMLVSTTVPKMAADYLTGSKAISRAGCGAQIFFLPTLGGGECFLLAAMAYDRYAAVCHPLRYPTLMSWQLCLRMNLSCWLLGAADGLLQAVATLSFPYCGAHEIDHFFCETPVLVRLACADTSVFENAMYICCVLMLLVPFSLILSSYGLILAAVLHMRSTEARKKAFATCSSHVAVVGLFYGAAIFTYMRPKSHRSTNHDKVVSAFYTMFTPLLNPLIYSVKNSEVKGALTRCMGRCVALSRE
Summary of the method: as §1

[5] = molecular target: T5, OR2V1 (Homo sapiens) (UniProt Q8NHB1)
T5 sequence (whole entry): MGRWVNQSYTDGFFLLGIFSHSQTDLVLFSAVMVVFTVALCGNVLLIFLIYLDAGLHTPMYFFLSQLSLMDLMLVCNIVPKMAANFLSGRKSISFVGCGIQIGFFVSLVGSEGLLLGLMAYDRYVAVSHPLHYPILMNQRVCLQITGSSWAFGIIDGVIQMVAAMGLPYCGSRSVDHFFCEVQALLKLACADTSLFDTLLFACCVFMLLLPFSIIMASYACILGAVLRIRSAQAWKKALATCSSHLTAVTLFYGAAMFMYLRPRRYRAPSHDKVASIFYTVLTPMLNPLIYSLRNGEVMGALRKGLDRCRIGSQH
Summary of the method: as §1

[6] = molecular target: T6, OR2V2 (Homo sapiens) (UniProt Q96R30)
T6 sequence (whole entry): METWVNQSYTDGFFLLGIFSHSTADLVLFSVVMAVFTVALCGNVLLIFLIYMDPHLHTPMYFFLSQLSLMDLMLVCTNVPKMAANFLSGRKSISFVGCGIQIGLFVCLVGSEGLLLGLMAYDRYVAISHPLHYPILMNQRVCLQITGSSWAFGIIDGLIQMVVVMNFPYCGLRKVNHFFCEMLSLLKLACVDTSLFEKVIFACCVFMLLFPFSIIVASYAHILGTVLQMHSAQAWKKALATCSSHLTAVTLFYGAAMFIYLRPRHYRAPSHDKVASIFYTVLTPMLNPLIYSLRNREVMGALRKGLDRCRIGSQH
Summary of the method: as §1

[7] = system: T7, OR2W1 G96V
T7 sequence (whole entry): T1 sequence (whole entry) with G96V
Summary of the method: as §1

[8] = system: T8, OR2W1
T8 sequence (whole entry): T1 sequence (whole entry) with D296N
Summary of the method: as §1

[9] = system: T9, OR2W1; remark: listed apart in the source
T9 sequence (whole entry): T1 sequence (whole entry) with M81V
Summary of the method: as §1

[10] = molecular target: T10, OR2T7 (Homo sapiens) (UniProt P0C7T2)
T10 sequence (whole entry): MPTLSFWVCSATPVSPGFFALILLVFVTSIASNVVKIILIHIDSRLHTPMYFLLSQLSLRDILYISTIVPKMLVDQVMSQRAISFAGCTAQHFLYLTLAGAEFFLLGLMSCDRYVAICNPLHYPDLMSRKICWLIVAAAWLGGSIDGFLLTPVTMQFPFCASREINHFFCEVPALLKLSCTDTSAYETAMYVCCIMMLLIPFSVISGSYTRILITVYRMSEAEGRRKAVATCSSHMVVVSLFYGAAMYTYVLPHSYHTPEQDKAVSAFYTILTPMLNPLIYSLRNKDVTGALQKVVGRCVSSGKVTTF
Summary of the method: as §1

Measured: odorant receptor agonist call

C=Cc1ccc(OCCCCOc2ccc(C=C)cc2)cc1
inactive: [1]

CCC1OC(C)=C(O)C1=O (stereo unspecified)
inactive: [2] | [3] | [4] | [5] | [6] | [1] | [7]

CC1=C(O)C(=O)OC1C (stereo unspecified)
inactive: [2] | [3] | [4] | [5] | [6] | [1] | [7]

CCCCC(=O)CC
active: [1]

CCCC(S)CCOC(C)=O (stereo unspecified)
active: [1] | [7] | [8] | [9]
inactive: [2] | [3] | [4] | [5] | [6]

CCOC(C)OCC
inactive: [1]

CCC1OC(=O)C(O)=C1C (stereo unspecified)
inactive: [2] | [3] | [4] | [5] | [6] | [1] | [7]

CC(=O)c1ccccc1N
inactive: [1]

CC=CC(=O)C(C)CC (stereo unspecified)
inactive: [1]

CCCCC(CC)CCC(=O)O (stereo unspecified)
inactive: [1]

CCCCCC(=O)C(C)C(C)=O (stereo unspecified)
inactive: [10] | [4] | [5] | [6] | [1]
active: [8] | [9]

Cc1c[nH]c2ccccc12
inactive: [1]

CC1=C(O)C(=O)C(C)O1 (stereo unspecified)
inactive: [2] | [3] | [4] | [5] | [6] | [1] | [7]

CCc1ccc(O)c(OC)c1
inactive: [1]

CSCCC=O
inactive: [1]

CCC(C)CCC(=O)[O-] (stereo unspecified)
active: [1]

Cc1cnc(C)c(C)n1
inactive: [2] | [3] | [4] | [5] | [6] | [1] | [7]

CC1CCCCCCCCCCCCC(=O)C1 (stereo unspecified)
inactive: [10] | [4] | [5] | [6] | [1]

CC(=O)c1c(C)c([N+](=O)[O-])c(C(C)(C)C)c([N+](=O)[O-])c1C
inactive: [10] | [4] | [5] | [6] | [1]

CC(CO)CS (stereo unspecified)
inactive: [10] | [4] | [5] | [6] | [1]

Cc1occc(=O)c1O
inactive: [1]

CCCCC(S)C(C)CO (stereo unspecified)
inactive: [10] | [4] | [5] | [6] | [1]

CCCCCOC(=O)CCCCC
inactive: [1]

Cc1cccc(C)c1O
inactive: [1]

CCCCCCC=CCCC=O
inactive: [2] | [10] | [4] | [5] | [6] | [1] | [7]
